# Assays:
# [1] = target: insulin receptor (IR) (Homo sapiens, UniProt P06213); test: IR affinity relative to HI; format: binding
# [2] = test system: extracellular-regulated kinase (ERK); test: Phospho-ERK in CHO-hIR cells; format: cell-based, Chinese Hamster; conditions: HSA 0.1%, n=3; for EC50: read-out: EC50 (nM) Mean (95% CI), Phospho-ERK in CHO-hIR cells
# [3] = test system: protein kinase B (AKT); test: Phospho-AKT in CHO-hIR cells; format: cell-based, Chinese Hamster; conditions: read-out: EC50 (nM) Mean (95% CI), Phospho-AKT in CHO-hIR cells; HSA 0.1%, n=3
# [4] = test system: rat hepatocytes; test: Glycogen accumulation in rat hepatocytes; format: cell-based; conditions: for EC50: read-out: EC50 (nM) Mean (95% CI), Glycogen accumulation in rat hepatocytes, n=7, geometric mean
# Outline: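 Hepatocytes are isolated from rat by two-step collagenase perfusion. […] Determine cellular glycogen as glucose released after amyloglucosidase digestion.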
# [5] = target: Human IR-A (Homo sapiens, UniProt P06213); test: Human IR-A binding, competition scintillation proximity assay; conditions: n=3
# [6] = target: Human IR-B (Homo sapiens, UniProt P06213); test: Human IR-B binding, competition scintillation proximity assay; conditions: n=3
# [7] = target: Human IGF-1R (Homo sapiens, UniProt P08069); test: Human IGF-1R binding, competition scintillation proximity assay; conditions: HSA 0%, n=4
# Human IGF-1R, sequence (P08069 31-736 limits assumed): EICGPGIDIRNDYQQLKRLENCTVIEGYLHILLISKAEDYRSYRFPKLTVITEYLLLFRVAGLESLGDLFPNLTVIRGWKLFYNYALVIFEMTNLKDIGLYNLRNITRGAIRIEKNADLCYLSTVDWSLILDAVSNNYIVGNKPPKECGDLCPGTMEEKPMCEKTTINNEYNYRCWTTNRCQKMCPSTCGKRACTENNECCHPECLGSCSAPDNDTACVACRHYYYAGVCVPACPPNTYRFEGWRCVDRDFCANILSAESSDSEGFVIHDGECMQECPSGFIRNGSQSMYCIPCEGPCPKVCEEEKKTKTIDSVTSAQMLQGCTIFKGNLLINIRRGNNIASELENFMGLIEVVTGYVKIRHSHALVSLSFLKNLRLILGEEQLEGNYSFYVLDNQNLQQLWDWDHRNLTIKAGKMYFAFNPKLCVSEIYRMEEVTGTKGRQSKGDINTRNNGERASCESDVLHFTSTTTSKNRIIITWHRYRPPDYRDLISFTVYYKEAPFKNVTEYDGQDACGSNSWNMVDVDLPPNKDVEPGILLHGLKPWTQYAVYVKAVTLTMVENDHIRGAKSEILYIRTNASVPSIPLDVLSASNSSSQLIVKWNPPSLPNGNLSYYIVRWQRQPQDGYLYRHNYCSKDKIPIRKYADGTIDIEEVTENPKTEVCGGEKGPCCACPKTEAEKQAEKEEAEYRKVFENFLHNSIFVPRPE
# Human IGF-1R, sequence (P08069 741-1367 partner limits assumed): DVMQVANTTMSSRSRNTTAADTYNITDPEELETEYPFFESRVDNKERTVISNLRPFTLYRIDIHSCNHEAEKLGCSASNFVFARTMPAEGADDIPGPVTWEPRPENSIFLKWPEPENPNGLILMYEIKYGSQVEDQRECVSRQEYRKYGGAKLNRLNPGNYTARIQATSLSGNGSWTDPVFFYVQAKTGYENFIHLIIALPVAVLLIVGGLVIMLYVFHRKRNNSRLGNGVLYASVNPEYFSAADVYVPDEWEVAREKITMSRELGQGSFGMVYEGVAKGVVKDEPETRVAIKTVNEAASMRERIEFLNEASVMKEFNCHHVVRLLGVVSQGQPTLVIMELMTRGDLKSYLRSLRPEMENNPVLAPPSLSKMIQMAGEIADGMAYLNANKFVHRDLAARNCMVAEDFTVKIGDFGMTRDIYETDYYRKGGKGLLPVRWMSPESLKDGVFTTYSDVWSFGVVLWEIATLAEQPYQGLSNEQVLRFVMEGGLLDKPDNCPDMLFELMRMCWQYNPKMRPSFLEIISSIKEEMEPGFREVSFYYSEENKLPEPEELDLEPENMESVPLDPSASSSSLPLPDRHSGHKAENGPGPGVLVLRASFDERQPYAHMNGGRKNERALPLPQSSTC
# [8] = target: human insulin receptors (hIRs) (Homo sapiens, UniProt P06213); test: IR phosphorylation in CHO-hIR cells; format: cell-based
# [9] = test system: primary rat adipocytes; test: Lipogenesis in rat adipocytes; format: cell-based; conditions: HSA 0.1%, n=4
# [10] = test system: L6-hIR cells; test: Glycogen synthesis in rat L6-hIR cells; format: cell-based; conditions: HSA 0.1%, n=4
# Outline: (§1)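 L6-hIR cells are a rat skeletal myoblast L6 line stably transfected with the A isoform of human IR. MCF-7 is a human mammary adenocarcinoma line.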
# [11] = test system: MCF-7 cells; test: Glycogen synthesis in human MCF-7 cells; format: cell-based; conditions: HSA 0%, n=5
# Outline: as §1
# [12] = test system: L6-hIR cells; test: DNA synthesis; format: cell-based, rat; conditions: HSA 0%, n=5
# [13] = test system: MCF-7 cells; test: DNA synthesis; format: cell-based, human; conditions: HSA 0%, n=4
# [14] = test system: COLO-205 cells; test: DNA synthesis; format: cell-based, human; conditions: HSA 0%, n=3
# [15] = test system: HMEC cells; test: DNA synthesis; format: cell-based, human; conditions: HSA 0%, n=7
# [16] = Clinical pharmacology trial: pharmacokinetics, total serum insulin icodec; format: in vivo, human
# Outline: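 Randomized, double-blind, double-dummy, active-controlled, multiple-dose escalation trial in adults aged 18–64 with type 2 diabetes on insulin (HbA1c ≤9.0%). Participants received once-weekly s.c. thigh injections at 12, 20 or 24 nmol/kg (one dose per cohort) for 5 weeks, at ~20:00. Total serum test compound (free plus albumin-bound) was measured by a specific assay at prespecified times, from predose to 36 days after the last dose.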
# [17] = test system: individuals with type 2 diabetes; test: Clinical pharmacology trial: safety assessments; format: in vivo, human
# Outline: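 Dose-escalation trial in type 2 diabetes. Three sequential cohorts received once-weekly s.c. thigh injections at 12, 20 or 24 nmol/kg with once-daily placebo for 5 weeks. Safety covered adverse events, hypoglycemic episodes, injection site reactions, vital signs, physical examination, clinical laboratory tests and ECG. An internal safety group reviewed blinded interim data before each escalation.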
substance,measurement,setting,value
desB30: human insulin with the threonine in position B30 deleted,influence on the IR affinity,[1]; deletion of threonine in position B30 of HI,no influence
B16H: individual amino acid substitution TyrB16His in human insulin,IR affinity relative to HI,[1]; relative to HI,22%
human insulin [reference compound],EC50,[2],1.02 nM
same,EC50,[3],0.15 nM
same,EC50,[4]; HSA 0%,0.28 nM
insulin icodec,"IC50 (%) Insulin icodec relative to human insulin Mean (95% CI), Human IR-A binding",[5]; HSA 0%,0.50%
same,"IC50 (%) Insulin icodec relative to human insulin Mean (95% CI), Human IR-A binding",[5]; HSA 1.5%,0.03%
same,"IC50 (%) Insulin icodec relative to human insulin Mean (95% CI), Human IR-B binding",[6]; HSA 0%,0.78%
same,"IC50 (%) Insulin icodec relative to human insulin Mean (95% CI), Human IR-B binding",[6]; HSA 1.5%,0.03%
same,"IC50 (%) Insulin icodec relative to human insulin Mean (95% CI), Human IGF-1R binding",[7],0.14%
same,agonism at IRs (activation of IRs and downstream AKT and ERK),"[8]; CHO-hIR cells, 0.1% HSA, in a similar manner as HI",full agonist
same,"EC50 (%) Insulin icodec relative to human insulin Mean (95% CI), IR phosphorylation in CHO-hIR cells","[8]; HSA 0.1%, n=3",0.21%
same,"EC50 (%) Insulin icodec relative to human insulin Mean (95% CI), Phospho-ERK in CHO-hIR cells",[2],0.39%
same,EC50,[2],271 nM
same,EC50,[3],245 nM
same,"EC50 (%) Insulin icodec relative to human insulin Mean (95% CI), Lipogenesis in rat adipocytes",[9],0.029%
same,"EC50 (%) Insulin icodec relative to human insulin Mean (95% CI), Glycogen accumulation in rat hepatocytes","[4]; HSA 0%, n=7",4.3%
same,"EC50 (%) Insulin icodec relative to human insulin Mean (95% CI), Glycogen accumulation in rat hepatocytes","[4]; HSA 0.1%, n=8",0.24%
same,EC50,[4]; HSA 0%,6.4 nM
same,"EC50 (%) Insulin icodec relative to human insulin Mean (95% CI), Glycogen synthesis in rat L6-hIR cells",[10],0.52%
same,"EC50 (%) Insulin icodec relative to human insulin Mean (95% CI), Glycogen synthesis in human MCF-7 cells",[11],0.26%
same,"EC50 (%) Insulin icodec relative to human insulin Mean (95% CI), DNA synthesis in rat L6-hIR cells",[12],0.6%
same,"EC50 (%) Insulin icodec relative to human insulin Mean (95% CI), DNA synthesis in human MCF-7 cells",[13],0.5%
same,"EC50 (%) Insulin icodec relative to human insulin Mean (95% CI), DNA synthesis in human COLO-205 cells",[14],2.0%
same,"EC50 (%) Insulin icodec relative to human insulin Mean (95% CI), DNA synthesis in human HMEC cells",[15],0.2%
same,time to maximum concentration (median tmax),"[16]; type 2 diabetes, once-weekly s.c. dosing",16 h
same,maximum serum concentration at steady state,[16]; week 5 of once-weekly dosing,< 500 nmol/L
same,"adverse events, number of events","[17]; 12 nmol/kg once weekly, n=13",33 events
same,"adverse events, number of individuals with events","[17]; 12 nmol/kg once weekly, n=13",13 individuals
same,"adverse events, number of events","[17]; 20 nmol/kg once weekly, n=13",19 events
same,"adverse events, number of individuals with events","[17]; 20 nmol/kg once weekly, n=13",9 individuals
same,"adverse events, number of events","[17]; 24 nmol/kg once weekly, n=12",23 events
same,"adverse events, number of individuals with events","[17]; 24 nmol/kg once weekly, n=12",9 individuals
same,"serious or severe adverse events, severe hypoglycemic episodes, injection site reactions or clinically significant findings in vital signs, physical examination, clinical laboratory assessments or ECG","[17]; 12, 20, 24 nmol/kg once weekly for 5 weeks",No serious or severe adverse events
same,tolerability,"[17]; 12, 20, 24 nmol/kg once weekly for 5 weeks, type 2 diabetes",well tolerated

# Reference: article PMC8378355 (BMJ Open Diabetes Research & Care, 2021)
